Experimental findings from ChEMBL document CHEMBL2440038, “Arylthioamides as H2S Donors: l-Cysteine-Activated Releasing Properties and Vascular Effects in Vitro and in Vivo” (ACS Med Chem Lett, 2013) are described below.

The test system of data set [1] is Rattus norvegicus. Put plainly: Reduction of systolic blood pressure in rat at 0.1 mg/kg, po (reference value: 102% +/- 1%). The data set is classed as functional, Artery. Further details: scale not given: the % may be the effect or the level left.
Data set [2] concerns Aorta. Put plainly: Inhibition of noradrenaline-induced vasoconstriction in Wistar rat endothelium-denuded thoracic aortic ring at 1 mM after 20 mins. The data set is classed as functional, tissue-based. The gist of the method:
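Endothelium-denuded rat aortic rings preincubated with test agent, NaHS or vehicle, then given cumulative noradrenaline. Contraction expressed as % of a prior response to 60 mM KCl.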

Data set [3] is described as follows: Activation of KATP channel in HASMC assessed as membrane hyperpolarization using DiBac4(3) dye by spectrofluorimetric analysis relative to LCRK. The conditions noted are these: Homo sapiens. The gist of the method: (§1)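 Cultured human aortic smooth muscle cells; membrane potential followed as change in relative fluorescence of a potential-sensitive dye. Test agent added at increasing concentrations up to 1 mM. Response expressed as % of maximal hyperpolarization produced by levcromakalim 10 μM (reference KATP opener). Mean with SEM.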

The nature of data set [4]: Induction of H2S release in Tyrode buffer in presence of Wistar rat endothelium-denuded thoracic aortic ring. The data set is classed as functional. The conditions noted are these: TDE = time-dependent effect. The gist of the method: (§2)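 Incubation in Tyrode buffer, the medium used for functional tests, with or without rat aortic ring tissue. No L-cysteine or glutathione added. H2S recorded continuously by amperometry; concentration reported 15 min after addition. Mean with SEM.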

Data set [5] can be described thus: Activation of KATP channel in HASMC assessed as membrane hyperpolarization at 1 mM using DiBac4(3) dye by spectrofluorimetric analysis relative to LCRK. The conditions noted are these: Homo sapiens. An outline of the steps:
as §1

Data set [6] is described as follows: Induction of H2S release in PBS buffer 10x at pH 7.4 at 1 mM in presence of glutathione. The conditions noted are these: pH 7.4, 1000 µM. Type of data set: physicochemical. An outline of the steps:
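Release measured amperometrically in assay buffer (pH 7.4, 35–37 °C), test agent 1 mM, with reduced glutathione added as the thiol. Continuous H2S–time curves recorded. Mean with SEM.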

The nature of data set [7]: Induction of H2S release in Tyrode buffer after 15 mins. The conditions noted are these: 0.25 h. The data set is classed as physicochemical. An outline of the steps:
as §2

Active and inactive are the calls of the source. No cut-off for these calls is given here.

In the case of `NC(=S)c1ccc(O)cc1`, the Activity was 89% in data set [1]; “Dose-dependent effect” in data set [3]; “tde” in data set [4]; 79% in data set [5]; “Active” in data set [6]; 0.24 µM in data set [7]. Further, the inhibition entry in data set [2] was “Active”.

Consider `[Na+].[SH-]` [SODIUM HYDROSULFIDE], for which the Activity in data set [1] is 91%; in data set [5] it was 52%. Moreover, the inhibition result in data set [2] was “Active”.
